Assay [1] addresses T1, Neutrophil elastase (Homo sapiens) (UniProt P08246).
T1 sequence (whole entry): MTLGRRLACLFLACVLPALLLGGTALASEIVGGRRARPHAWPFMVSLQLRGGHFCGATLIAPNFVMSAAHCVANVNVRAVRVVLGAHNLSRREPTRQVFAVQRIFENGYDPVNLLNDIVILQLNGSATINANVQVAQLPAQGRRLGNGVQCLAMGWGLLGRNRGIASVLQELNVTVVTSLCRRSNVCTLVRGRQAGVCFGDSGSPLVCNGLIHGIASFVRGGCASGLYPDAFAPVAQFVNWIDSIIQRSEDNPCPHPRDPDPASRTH
Kind of assay: Inhibitory activity against [14C]-Elastin hydrolysis at 0.5 uM concentration and 2 hr. The gist of the method:
(§1)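 Elastase digestion of [¹⁴C]elastin, quantitated by radiolabel release (method of Bielefeld et al.). Substrate, inhibitor and elastase were all present for the whole run, and % inhibition was read at 1, 2 and 3 h.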

Assay [2] has as its target T1, Neutrophil elastase (Homo sapiens). Kind of assay: Inhibitory activity against [14C]elastin hydrolysis at 0.5 uM concentration and 3h. The gist of the method:
as §1

Assay [3] shares this target. The assay is described as follows: Inhibitory activity against [14C]elastin hydrolysis at 1 uM concentration and 1h. In outline: as §1
Assay [4] shares this target. The assay is described as follows: Inhibitory activity against [14C]elastin hydrolysis at 1 uM concentration and 2 hr. In outline:
as §1

The target is the same in assay [5]. The assay is described as follows: Inhibitory activity against [14C]elastin hydrolysis at 1 uM concentration and 3h. In outline: as §1
For assay [6], the target named is T2, Neutrophil elastase (Homo sapiens, UniProt P08246).
T2 sequence (P08246 whole entry): T1 sequence (whole entry)
Kind of assay: Inhibitory activity against human leukocyte elastase at 10e-8 M.

Assay [7] addresses T1, Neutrophil elastase (Homo sapiens). The assay is described as follows: Inhibitory activity against [14C]elastin hydrolysis at 2 uM concentration and 1h. In outline: as §1
The target is the same in assay [8]. The assay is described as follows: Inhibitory activity against [14C]-Elastin hydrolysis at 2 uM concentration and 2 hr. In outline:
as §1

Assay [9] shares this target. The assay is described as follows: Inhibitory activity against [14C]-Elastin hydrolysis at 2 uM concentration and 3h. The gist of the method:
as §1

Assay [10] is described as follows: Inhibitory activity against Hog pancreatic elastase IA = Inactive at 10e-5 M. The arrangement: species or system Sus scrofa.
In assay [11] the target is T2, Neutrophil elastase. The assay is described as follows: Binding affinity towards human leukocyte elastase at 10e-8 M. In outline: (§2)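 HLE activity followed as rise in absorbance at 410 nm from nitroanilide release; substrate (methoxysuccinyl)Ala-Ala-Pro-Val nitroanilide at 10⁻⁴ M. Run in 0.2 M Tris, pH 8.0, 30 °C. Inhibitors and substrate dissolved in DMSO, which made up 10% of the final medium. Enzyme titrated to give 0.12 OD unit/min per 10 mm path.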

The target of assay [12] is T1, Neutrophil elastase (Homo sapiens). The assay is described as follows: Inhibitory activity against [14C]elastin hydrolysis at 0.5 uM concentration and 1h. The gist of the method: as §1
Assay [13] can be described thus: Inhibitory activity against pancreatic elastase; IA = Inactive at 10e-5 M.
A short description of assay [14]: Inhibitory activity against Hog pancreatic elastase; IA = Inactive at 1e-5M. The arrangement: species or system Sus scrofa.
Assay [15] in a line: Inhibitory activity against pancreatic elastase; IA = Inactive at 1e-5M.
Assay [16] has as its target T2, Neutrophil elastase. Kind of assay: Inhibitory activity against human leukocyte elastase at 10e-7 M.
Assay [17] can be described thus: Inhibitory activity against Hog pancreatic elastase; IA = Inactive at 10e-6. The arrangement: species or system Sus scrofa.
Assay [18] can be described thus: Inhibitory activity against pancreatic elastase; IA = Inactive at 10e-6.
The target of assay [19] is T1, Neutrophil elastase (Homo sapiens). The conditions noted are these: 2 uM.
The target is the same in assay [20]. Particulars: 2 uM; call rule not given here. This is another data set of the same source.
For assay [21] the target is unchanged. Particulars: 2 uM. This is another data set of the same source.
Assay [22] shares this target. Particulars: 3 uM.
The target is the same in assay [23]. Particulars: 3 uM. The source holds these as a separate data set.
For assay [24] the target is unchanged. The conditions noted are these: 3 uM. The source holds these as a separate data set.
For assay [25] the target is unchanged. Particulars: 1 uM.
Assay [26] shares this target. Particulars: 1 uM. This is another data set of the same source.
For assay [27] the target is unchanged. Particulars: 1 uM. This is another data set of the same source.
Assay [28] has the same target. The assay is described as follows: Inhibitory activity against [14C]elastin hydrolysis at 4 uM concentration and 1h. The gist of the method:
as §1

For assay [29] the target is unchanged. Kind of assay: Inhibitory activity against [14C]elastin hydrolysis at 4 uM concentration and 2 hr. The gist of the method: as §1
For assay [30] the target is unchanged. The assay is described as follows: Inhibitory activity against [14C]elastin hydrolysis at 4 uM concentration and 3h. In outline:
as §1

The nature of assay [31]: Inhibitory activity against Hog pancreatic elastase; A = Inactive at 10e-5 M. On the set-up: species or system Sus scrofa.
The target of assay [32] is T2, Neutrophil elastase. The assay is described as follows: Binding affinity towards human leukocyte elastase at 10e-7 M.
The nature of assay [33]: Inhibitory activity against pancreatic elastase; A = Inactive at 10e-5 M.
In assay [34] the target is T2, Neutrophil elastase. The assay is described as follows: Inhibitory activity against human leukocyte elastase;IA = Inactive at 10e-4 M. In outline: as §2

The structures appear in SMILES notation.

For the compound `CC(C)(C)C(=O)Oc1ccc(C(=O)c2ccc(OC(=O)C(C)(C)C)cc2OC(=O)C(C)(C)C)c(OC(=O)C(C)(C)C)c1`, the inhibition (in general, the drop in the measured response relative to a control, in per cent) in assay [1] came out at 38%; in assay [2], 21%; in assay [3], 62%; in assay [4], 72%; in assay [5], 59%; in assay [7], 81%. For the same compound, the inhibition in [8] was 85%; in assay [9], 82%; in [12], 38%. The IC50 (commonly the concentration that inhibits the measured activity by half) was 27 nM on Neutrophil elastase [6], “Not Active” in [10] and “Not Active” in assay [13]. Moreover, the affinity at Neutrophil elastase [11] corresponds to a Ki of 68 nM.
As for `CC(C)(C)C(=O)Oc1ccc(C(=O)c2ccccc2)cc1`, the IC50 result in assay [14] and in assay [15] was “Not Active” throughout.
In the case of `CC(C)(C)C(=O)Oc1ccc(C(=O)c2ccc(OC(=O)C(C)(C)C)cc2)cc1`, the IC50 is 120 nM at Neutrophil elastase [16], “Not Active” in assay [17] and “Not Active” in assay [18]. The Ki (as a rule, a dissociation constant, usually derived from enzyme kinetics or from competition with a known ligand) on Neutrophil elastase [11] is 71 nM. Further, the inhibition is 62% in assay [19]; 42% in assay [20]; 46% in [21]; 77% in assay [22]; 77% in assay [23]; 67% in [24]. Besides, the results for the inhibition in assay [25], in assay [26] and in assay [27] were 34%, 28% and 15%, respectively.
Consider `CC(C)(C)C(=O)Oc1ccc(C(=O)OCc2cc(=O)c(OC(=O)C(C)(C)C)co2)c(OC(=O)C(C)(C)C)c1`, for which the inhibition in [28] was 93%; in assay [29], 80%; in [30], 54%; in assay [3] it was 25%; in assay [4] it was 5%; in assay [5], -1%. The inhibition in [7] came to 36%; in [8], 16%; in [9], 1%. The IC50 at Neutrophil elastase [6] was 27 nM; in [31] it was “Not Active”; in assay [33] it was “Not Active”. This compound also showed a Ki at Neutrophil elastase [32] of 70 nM.
In the case of `CC(C)(C)C(=O)Oc1coc(CO)cc1=O`, the IC50 result against Neutrophil elastase [34] is “Not Active”.

Values taken from ChEMBL document CHEMBL1124104, “(Acyloxy)benzophenones and (acyloxy)-4-pyrones. A new class of inhibitors of human neutrophil elastase” (J Med Chem, 1988).
